Active and inactive are the calls of the source.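 How the source made its calls, unless noted: active means viability at or below 30% in both replicate assays; inconclusive means viability at or below 30% in just one of the two assays; inactive means the rest.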
Key:
[1] = reducers of endogenous Her2 protein level, primary screen, SKBR3 breast tumor cells, AlphaScreen, ATP viability (AID 461;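 active means Her2 level under about 52% in both replicate screens, with viability over 70% of control, limit read from the data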;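 on Her2 level: lower value means less Her2 protein in the cells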;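 on viability: percent of carrier control wells set as 100% viability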); settings: 18-24 h, measured here: SKBR3 viability, ATP luminescence, at 10 µM
[2] = molecular target: Receptor tyrosine-protein kinase erbB-2 (Homo sapiens) (UniProt P04626); assay: as above; settings: 18-24 h, at 10 µM, stronger effect = lower value
Sequence of Receptor tyrosine-protein kinase erbB-2 (Homo sapiens) (P04626 whole entry, looked up): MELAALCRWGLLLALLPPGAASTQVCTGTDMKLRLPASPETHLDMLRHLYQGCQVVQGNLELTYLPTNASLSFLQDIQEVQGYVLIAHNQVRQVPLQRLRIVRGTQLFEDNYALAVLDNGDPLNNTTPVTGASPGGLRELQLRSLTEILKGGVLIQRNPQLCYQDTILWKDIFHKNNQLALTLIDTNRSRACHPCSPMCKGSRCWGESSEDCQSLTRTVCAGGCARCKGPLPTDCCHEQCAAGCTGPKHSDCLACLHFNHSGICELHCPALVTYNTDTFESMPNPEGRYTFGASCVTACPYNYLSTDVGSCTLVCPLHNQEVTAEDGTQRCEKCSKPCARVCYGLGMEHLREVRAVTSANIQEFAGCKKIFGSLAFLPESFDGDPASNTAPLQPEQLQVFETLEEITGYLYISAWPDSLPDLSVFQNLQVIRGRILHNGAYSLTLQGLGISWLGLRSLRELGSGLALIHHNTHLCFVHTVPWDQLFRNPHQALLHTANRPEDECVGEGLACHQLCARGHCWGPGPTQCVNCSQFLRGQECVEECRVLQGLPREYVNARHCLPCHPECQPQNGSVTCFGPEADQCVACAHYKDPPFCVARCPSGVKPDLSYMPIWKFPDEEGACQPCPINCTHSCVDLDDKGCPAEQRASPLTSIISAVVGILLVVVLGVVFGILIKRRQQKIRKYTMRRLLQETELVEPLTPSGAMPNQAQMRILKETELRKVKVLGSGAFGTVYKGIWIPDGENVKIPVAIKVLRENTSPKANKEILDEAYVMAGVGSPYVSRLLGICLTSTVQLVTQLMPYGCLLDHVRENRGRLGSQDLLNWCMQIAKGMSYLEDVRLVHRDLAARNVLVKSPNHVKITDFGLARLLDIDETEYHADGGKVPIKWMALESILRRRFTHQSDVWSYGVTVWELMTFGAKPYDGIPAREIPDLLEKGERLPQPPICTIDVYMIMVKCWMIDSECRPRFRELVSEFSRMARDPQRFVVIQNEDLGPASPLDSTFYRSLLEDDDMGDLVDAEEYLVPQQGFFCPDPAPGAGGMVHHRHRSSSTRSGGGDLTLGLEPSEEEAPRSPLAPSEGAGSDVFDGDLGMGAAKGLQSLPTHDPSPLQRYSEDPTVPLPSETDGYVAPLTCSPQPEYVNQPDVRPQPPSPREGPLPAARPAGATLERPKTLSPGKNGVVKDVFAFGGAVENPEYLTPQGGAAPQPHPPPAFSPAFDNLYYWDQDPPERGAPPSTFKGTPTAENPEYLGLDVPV

[3] = SK-BR-3 cell growth inhibitors, pilot screen, 24 h, human (AID 572;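 active means viability at or below 10% of carrier control in both of two separate runs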;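 further: compound exposure lasted between 18 and 24 h rather than exactly 24 h; 100% = carrier-treated control wells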); settings: SK-BR-3 viability, CellTiter-Glo luminescence, at 10 µM, stronger effect = lower value
[4] = HUVEC growth inhibition – cell-based, human, primary screen (AID 575); settings: HUVEC proliferation, CellTiter-Glo luminescence, 72 h; at 10 µM; stronger effect = lower value;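 further: 100% = median of untreated cell wells with 0.1% DMSO on each plate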
Outline: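 Test system: primary human umbilical vein endothelial cells; medium: endothelial basal medium with 2% FBS plus growth supplements; dosing: 10 µM compound only; times: 72 h treatment at 37 °C; signal: CTG luminescence; read-out: % viability relative to median vehicle-well signal on each plate; control set: vehicle and MePR control wells; plate: 384-well, collagen-coated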

[5] = growth inhibitors of H69AR lung tumor, primary screen, human, duplicate replicates (AID 580;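 active means viability at or under a set limit in both replicates, limit being median viability minus 3 SD, cut at about 48% in these data, passing the limit was not always enough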;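 further: 100% = mean luminescence of untreated wells and 0% = no signal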); settings: H69AR lung tumor cells viability, ATP luminescence, 72 h; at 10 µM; stronger effect = lower value
[6] = reversal of MRP1-mediated doxorubicin resistance, pilot screen, H69AR cells, doxorubicin co-treatment (AID 601;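 active means viability loss from added drug above about 55%, and viability with drug at most 40%, in both replicates, limit read from the data, passing the limit was not always enough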); settings: CellTiter-Glo, 72 h, at 10 µM; for differential viability (reversal): stronger effect = higher value
[7] = 384-well plate pilot, post-Golgi transport modulator project, inhibition of yeast transport mutant growth (AID 636; in the data active means inhibition above about 31%); settings: absorbance 615 nm, about 18 h, stronger effect = higher value
[8] = growth suppression of yeast trafficking mutant, preliminary HTS, modulators of trafficking downstream of Golgi apparatus project, 1536-format plate, OD 615 nm (AID 637; in the data active means inhibition above about 30%); settings: yeast transport mutant growth, absorbance 615 nm, 18 h; stronger effect = higher value
[9] = H69AR cells + 2 uM doxorubicin, measured here: viability with 2 uM doxorubicin, stronger effect = lower value
[10] = H69AR cells, compound alone cytotoxicity

Compound | viability [1] [%] | Her2 level [2] | viability [3] | viability [4] | viability [5] | differential viability (reversal) ([6]; H69AR cells + 2 uM doxorubicin) | viability [6, 9] [%] | viability [6, 10] [%] | inhibition [7] | inhibition [8]
O=C(CN(C(=O)CCC(=O)Nc1nccs1)c1ccccc1F)NCC1CCCO1 (stereo not given) | 110 | 104% (inactive) | 110% (inactive) | 105% (inactive) | 100% (inactive) | 9.81% (inactive) | 90.4 | 100 | -3.33% (inactive) | 13.1% (inactive)
O=C(COC(=O)C1CC(=O)N(c2ccccc2)C1)c1ccccc1 (stereo not given) | 99.5 | 107% (inactive) | 99.5% (inactive) | 101% (inactive) | 86.6% (inactive) | -9.89% (inactive) | 96.5 | 86.6 | 4.1% (inactive) | -6.67% (inactive)
CCOC(=O)N1CCN(CC(O)COc2ccccc2C(C)CC)CC1 (stereo not given) | 104 | 92.5% (inactive) | 104% (inactive) | 99% (inactive) | 94.7% (inactive) | 1.52% (inactive) | 93.2 | 94.7 | 31.6% (active) | 29.2% (inactive)
NC(=O)CSc1nnc(-c2ccc(O)cc2)n1Cc1ccco1 | 108 | 102% (inactive) | 108% (inactive) | 105% (inactive) | 98.6% (inactive) | 9.33% (inactive) | 89.3 | 98.6 | -6% (inactive) | 4.68% (inactive)
COc1ccc(C)cc1-n1nnnc1SCC(=O)Nc1cc(C)on1 | 95 | 85% (inactive) | 95% (inactive) | 78.6% (inactive) | 90.6% (inactive) | 4.68% (inactive) | 85.9 | 90.6 | -2.6% (inactive) | -0.63% (inactive)
CC1CCc2c(sc(N)c2C(N)=O)C1 (stereo not given) | 95.5 | 81% (inactive) | 95.5% (inactive) | 86.7% (inactive) | 91.5% (inactive) | 6.62% (inactive) | 84.9 | 91.5 | -0.26% (inactive) | 4.5% (inactive)
O=C(c1ccccc1-c1ccccc1)N1CCN(c2ccccn2)CC1 | 69.5 | 93% (inactive) | 69.5% (inactive) | 58.8% (inactive) | 16% (active) | -57.7% (inactive) | 73.7 | 16 | -6.76% (inactive) | -4.75% (inactive)
CC1=C(C(=O)Nc2ccccc2)C(c2ccco2)C(C#N)=C(SCC(=O)Nc2cccc(C)c2C)N1 (stereo not given) | 104 | 85.5% (inactive) | 104% (inactive) | 77.1% (inactive) | 47.5% (active) | -10.1% (inactive) | 57.6 | 47.5 | -4.93% (inactive) | -3.97% (inactive)
CCOCCCNC(=O)c1c[nH]c2ccc(S(=O)(=O)Nc3cccc(OC)c3)cc2c1=O | 108 | 106% (inactive) | 108% (inactive) | 83.4% (inactive) | 99.9% (inactive) | 6.57% (inactive) | 93.3 | 99.9 | -5.66% (inactive) | -8.71% (inactive)
N#C/C(=C(/O)CN1CCOCC1)c1nc2ccccc2s1 | 89.5 | 145% (inactive) | 89.5% (inactive) | 99.3% (inactive) | 106% (inactive) | 5.77% (inactive) | 100 | 106 | 2.73% (inactive) | -13.8% (inactive)
O=C(CSc1ncccn1)NCc1ccccc1 | 94 | 112% (inactive) | 94% (inactive) | 106% (inactive) | 105% (inactive) | 5.14% (inactive) | 100 | 105 | 4.4% (inactive) | -8.71% (inactive)
CCOC(=O)c1ccc2[nH]c(C)c(CN3CCN(C)CC3)c(=O)c2c1 | 114 | 81% (inactive) | 114% (inactive) | 97.9% (inactive) | 91.4% (inactive) | -0.335% (inactive) | 91.8 | 91.4 | -7.03% (inactive) | 2.79% (inactive)
CN(C(=O)COc1cc(=O)n(C)c2ccccc12)c1ccc(Br)cc1 | 100 | 104% (inactive) | 100% (inactive) | 74.5% (inactive) | 82.5% (inactive) | 4.22% (inactive) | 78.3 | 82.5 | -1.87% (inactive) | -4.1% (inactive)
CCOC(=O)c1ccc(NC2OC(=O)c3ccccc32)cc1 (stereo not given) | 106 | 93% (inactive) | 106% (inactive) | 77.4% (inactive) | 91.9% (inactive) | -3.92% (inactive) | 95.8 | 91.9 | -6.89% (inactive) | 6.17% (inactive)
COc1ccc(C)cc1S(=O)(=O)Nc1cccnc1 | 90.5 | 84.5% (inactive) | 90.5% (inactive) | 91.2% (inactive) | 88.4% (inactive) | 1.54% (inactive) | 86.9 | 88.4 | -4.19% (inactive) | 0.16% (inactive)
CC1=CCC(C(C)(C)NC(=O)c2ccccc2)C/C1=N\O (stereo not given) | 104 | 98.5% (inactive) | 104% (inactive) | 112% (inactive) | 106% (inactive) | 17.3% (inactive) | 88.6 | 106 | -0.81% (inactive) | 4.44% (inactive)

— PubChem BioAssay
